# Results from different studies.
# Lines come from different studies, so protocols differ.
# Target: SRSF protein kinase 2 (SRPK2, Homo sapiens, UniProt P78362)
SMILES,assay,conditions,measurement,value
Cc1sc(C(=O)NC2COC2)cc1-n1cc(NC(=O)Nc2c(F)cccc2Cl)cn1,"enzyme activity, inhibitor",10 µM,remaining activity,114%
CN1CCN(c2cnc3c(C4CCN(C(=O)c5ccc(OC(F)(F)F)cc5N)CC4)ncnc3c2)CC1,"cell-free assay, competition with immobilised ligand",1 µM,remaining binding,78%
O=C1NC(=O)c2cc(Nc3ccc(F)cc3)c(Nc3ccc(F)cc3)cc21,cell-free assay,0.5 µM,remaining signal,92.3%
COc1cc2ncnc(Nc3ccc(Oc4ccccc4)cc3C)c2cc1OC,"enzyme activity, inhibitor",1 µM,inhibition,0%
CCOc1cc(-c2nncn2C)ccc1Nc1ncc2cc(C)nc(NCC(C)(C)C)c2n1,"enzyme activity, inhibitor, FRET",1 µM,inhibition,< 15%
COc1cccc(CNC(=O)c2nc3scc(COCc4ccc(C(=O)O)cc4)c3c(=O)[nH]2)c1,"cell-free assay, competition with immobilised ligand",1 µM,remaining binding,100%
CCN(CC)CCNC(=O)c1c(C)[nH]c(/C=C2\C(=O)Nc3ccc(F)cc32)c1C,"enzyme activity, inhibitor",10 µM,inhibition,37%
CCC1(CC)NC(=O)c2c(c3ccc(Cl)c(Cl)c3n2C)C1C#N (stereo not shown),"thermal stability, DSF",10 µM,ΔTm,0.1 °C
CO[C@@H](C)c1c(Nc2ccc([C@H](N(C)C(=O)C3CCS(=O)(=O)CC3)C(F)(F)F)cc2)cnc2cc(Cl)nn12,"cell-free assay, competition with immobilised ligand",1 µM,remaining binding,100%
CC/C(=N\NC(=O)NCc1cccc(O)c1)c1ccc(O)c(C)c1O,"enzyme activity, inhibitor",0.1 µM,inhibition,-2.2%
O=C1Nc2ccc(Cl)cc2C1=Cc1cc(Cl)c(O)c(Cl)c1,cell-free assay,0.5 µM,remaining signal,95.2%
CNC(=O)c1cc(Oc2ccc(NC(=O)Nc3ccc(Cl)c(C(F)(F)F)c3)cc2)ccn1,"enzyme activity, inhibitor",10 µM,inhibition,12%
Cn1c2c(c3ccc(Cl)c(Cl)c31)C(C#N)C(C)(C)NC2=O (stereo not shown),"thermal stability, DSF",10 µM,ΔTm,0.6 °C
Cc1ccc(Nc2nccc(N(C)c3ccc4c(C)n(C)nc4c3)n2)cc1S(N)(=O)=O,"enzyme activity, inhibitor",10 µM,inhibition,4%
CCN1CCC2(CC1)NC(=O)c1c(c3ccc(Cl)c(Cl)c3n1C)C2C#N (racemic),"thermal stability, DSF",10 µM,ΔTm,0.5 °C
CCCOc1ccc(OC)c(F)c1C(=O)c1ccc(C(=O)N[C@@H]2CNC[C@H]2NC(=O)c2ccc3[nH]ncc3c2)cc1,"enzyme activity, inhibitor",10 µM,remaining activity,93%
Cc1cc(-n2nc(Cc3cc(F)cc(C(F)(F)F)c3)nc2C)ccc1C(N)=O,"cell-free assay, competition with immobilised ligand",1 µM,remaining binding,100%
Nc1ncnc2occ(-c3ccc(NC(=O)Nc4cc(C(F)(F)F)ccc4F)cc3)c12,"cell-free assay, inhibitor",20 µM,remaining signal,100%
CNC(=O)Nc1ccc2c(c1)[C@@]1(CC2)OC(=O)N(CC(=O)N(Cc2ccc(F)cc2)[C@@H](C)C(F)(F)F)C1=O,"cell-free assay, competition with immobilised ligand",1 µM,remaining binding,100%
COc1cc(-c2cc(-c3ccc(N4CCNCC4)cc3)cnc2C)cc(OC)c1OC,"enzyme activity, inhibitor",1 µM,inhibition,2%
CCC(=N\O)/C(C)=C/c1ccc(F)cc1,"cell-free assay, competition with immobilised ligand",1 µM,remaining binding,75%
Cn1c2c(c3ccccc31)C(C#N)C(C)(C)NC2=O (stereo not shown),"thermal stability, DSF",10 µM,ΔTm,0 °C
CC(C1CC1)n1cnc2c(NCc3cccc(C(F)(F)F)c3)nc(NCCN(C)C)nc21 (stereo not shown),"enzyme activity, inhibitor",5 µM,inhibition,> 50%
Cc1cnc(NC2CCOCC2)nc1-n1cnc(C(=O)NC(CN)c2cc(F)cc(Cl)c2)c1 (stereo not shown),"enzyme activity, inhibitor, radiometric",1 µM,remaining activity,101%
O=C(Nc1cnn(-c2csc(C(=O)NC3COC3)c2)c1)Nc1c(F)cccc1Cl,"enzyme activity, inhibitor",5 µM,remaining activity,94%
CN1CCC2(CC1)NC(=O)c1c(c3ccc(Cl)c(Cl)c3n1C)C2C#N (racemic),"thermal stability, DSF",10 µM,ΔTm,0.7 °C
CC(C)(C)c1nc2c(s1)c1nc(N)ncc1c1ccc(NS(=O)(=O)c3c(F)cccc3F)c(F)c12,"enzyme activity, inhibitor, radiometric",1 µM,remaining activity,108%
N#CC1(c2ccccn2)CCN(Cc2cc(C(=O)N3CCCC3)c(=O)n3ccccc23)CC1,"cell-free assay, competition with immobilised ligand",1 µM,remaining binding,84%
Cn1c2c(c3ccc(Cl)c(Cl)c31)C(C#N)C1(CCCCC1)NC2=O (racemic),"thermal stability, DSF",10 µM,ΔTm,0.2 °C
C[C@@H](c1cccc(C#N)c1)n1cc(Cl)cc(C(N)=O)c1=N,"cell-free assay, competition with immobilised ligand",1 µM,remaining binding,100%
Cn1c2c(c3ccc(Cl)c(Cl)c31)C(C#N)C1(CCNCC1)NC2=O (racemic),"thermal stability, DSF",10 µM,ΔTm,2.4 °C
